Measured values taken from PubChem BioAssay.
Calls of active or inactive are those of the source.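 The calls were made as follows, unless noted: active = viability loss from added drug above about 55%, and viability with drug at most 40%, in both replicates (limit read from the data, passing the limit was not always enough); inconclusive = both conditions met in only one replicate; inactive = neither replicate meets both conditions.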

Tests used:
[1] = Her2 expression decrease, cell viability multiplex – SKBR3 breast tumor cells, AlphaScreen, ATP viability, primary screen (AID 461;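 active = Her2 level under about 52% in both replicate screens, with viability over 70% of control, limit read from the data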;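 as to Her2 level: lower value means less Her2 protein in the cells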;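 as to viability: percent of carrier control wells set as 100% viability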); details: SKBR3 Her2 protein level, 18-24 h, measured here: SKBR3 viability, ATP luminescence, at 10 µM
[2] = biological target: Receptor tyrosine-protein kinase erbB-2 (Homo sapiens) (UniProt P04626); assay: as above; details: 18-24 h, at 10 µM, stronger effect = lower value
[3] = reduced viability of SK-BR-3 breast cancer cells – cell-based, 24 h, human, pilot screen (AID 572;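 active = viability at or below 10% of carrier control in both of two separate runs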;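 also: compound exposure lasted between 18 and 24 h rather than exactly 24 h; 100% = carrier-treated control wells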); details: SK-BR-3 viability, CellTiter-Glo luminescence, at 10 µM, stronger effect = lower value
[4] = HUVEC growth inhibition – cell-based, human, primary screen (AID 575;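 active = viability at or below 30% in both replicate assays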;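 also: 100% = median of untreated cell wells with 0.1% DMSO on each plate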); details: HUVEC proliferation, CellTiter-Glo luminescence, 72 h; at 10 µM; stronger effect = lower value
In short: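 Material: primary human umbilical vein endothelial cells / Schedule: 72 h exposure, 37 °C, 5% CO2, 30 min RT equilibration / Signal: ATP-based CellTiter-Glo luminescent read / Read-out basis: percent of median DMSO-control luminescence / Control set: 32 DMSO-only cell-control wells (high), 32 MePR drug-control wells (low) per plate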

[5] = H69AR cell proliferation blockers – human, duplicate replicates, primary screen (AID 580;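 active = viability at or under a set limit in both replicates, limit being median viability minus 3 SD, cut at about 48% in these data, passing the limit was not always enough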;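 also: 100% = mean luminescence of untreated wells and 0% = no signal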); details: H69AR lung tumor cells viability, ATP luminescence, 72 h; at 10 µM; stronger effect = lower value
[6] = MRP1 drug-resistance reversers in H69AR cells – cell-based, doxorubicin co-treatment, pilot screen (AID 601); details: CellTiter-Glo, 72 h, at 10 µM; for differential viability (reversal): stronger effect = higher value
[7] = yeast transport mutant growth inhibition pilot in 384-well plates, post-Golgi transport modulator project (AID 636; in the data active = inhibition above about 31%); details: absorbance 615 nm, about 18 h, stronger effect = higher value
[8] = growth suppression of yeast trafficking mutant, preliminary HTS, modulators of trafficking downstream of Golgi apparatus project, 1536-format plate, OD 615 nm (AID 637; in the data active = inhibition above about 30%); details: yeast transport mutant growth, absorbance 615 nm, 18 h; stronger effect = higher value
[9] = H69AR cells + 2 uM doxorubicin, measured here: viability with 2 uM doxorubicin, stronger effect = lower value
[10] = H69AR cells, compound alone cytotoxicity

Chain of Receptor tyrosine-protein kinase erbB-2 (Homo sapiens) (P04626 whole entry, looked up): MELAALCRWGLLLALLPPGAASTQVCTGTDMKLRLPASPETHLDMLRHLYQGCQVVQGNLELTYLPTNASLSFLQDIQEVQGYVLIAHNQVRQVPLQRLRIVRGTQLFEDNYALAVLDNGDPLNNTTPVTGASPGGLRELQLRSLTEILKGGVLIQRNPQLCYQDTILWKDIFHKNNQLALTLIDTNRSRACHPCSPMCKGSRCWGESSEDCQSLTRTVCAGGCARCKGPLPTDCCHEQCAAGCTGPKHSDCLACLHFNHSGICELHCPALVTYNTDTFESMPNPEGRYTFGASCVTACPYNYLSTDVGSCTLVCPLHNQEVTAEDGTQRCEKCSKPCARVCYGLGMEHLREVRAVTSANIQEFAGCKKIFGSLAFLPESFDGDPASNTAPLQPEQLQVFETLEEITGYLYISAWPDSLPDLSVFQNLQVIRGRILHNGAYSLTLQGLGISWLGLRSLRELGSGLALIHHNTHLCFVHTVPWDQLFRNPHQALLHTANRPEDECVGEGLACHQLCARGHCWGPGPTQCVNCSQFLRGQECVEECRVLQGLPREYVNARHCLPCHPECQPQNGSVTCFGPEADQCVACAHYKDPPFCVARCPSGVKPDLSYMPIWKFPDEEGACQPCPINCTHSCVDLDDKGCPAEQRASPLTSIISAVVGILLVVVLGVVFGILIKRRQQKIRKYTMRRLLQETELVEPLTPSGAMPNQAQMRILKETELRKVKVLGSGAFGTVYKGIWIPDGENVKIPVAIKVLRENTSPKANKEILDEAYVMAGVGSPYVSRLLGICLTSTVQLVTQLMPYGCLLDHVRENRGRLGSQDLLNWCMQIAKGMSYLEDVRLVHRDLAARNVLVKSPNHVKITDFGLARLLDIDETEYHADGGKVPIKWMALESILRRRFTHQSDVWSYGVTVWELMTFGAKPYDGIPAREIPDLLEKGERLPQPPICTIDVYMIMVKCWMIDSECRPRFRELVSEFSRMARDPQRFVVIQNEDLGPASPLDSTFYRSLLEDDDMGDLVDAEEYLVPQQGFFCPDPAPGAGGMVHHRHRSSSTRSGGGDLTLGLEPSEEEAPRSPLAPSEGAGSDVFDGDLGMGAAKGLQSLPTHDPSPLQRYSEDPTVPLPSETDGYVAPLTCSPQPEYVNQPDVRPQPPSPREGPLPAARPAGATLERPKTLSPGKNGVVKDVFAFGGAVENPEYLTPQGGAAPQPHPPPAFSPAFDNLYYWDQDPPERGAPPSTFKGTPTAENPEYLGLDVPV

Row | Structure (SMILES) | viability [1] | Her2 level [2] | viability [3] | viability [4] | viability [5] | differential viability (reversal) ([6]; H69AR cells + 2 uM doxorubicin) | viability [6, 9] | viability [6, 10] | inhibition [7] | inhibition [8]
1 | O=C(CN(Cc1ccco1)C(=O)CNS(=O)(=O)c1ccc(F)cc1)NCCc1ccccc1 | 78% | 91.5% (inactive) | 78% (inactive) | 85.8% (inactive) | 91.9% (inactive) | 0.9% (inactive) | 91% | 91.9% | -6.35% (inactive) | -2.79% (inactive)
2 | CCOC(=O)c1nnn(-c2nonc2N)c1CN1CCc2ccccc2C1 | 102% | 93% (inactive) | 102% (inactive) | 96.4% (inactive) | 91.7% (inactive) | -0.015% (inactive) | 91.7% | 91.7% | -0.13% (inactive) | -3.02% (inactive)
3 | COc1cc(OC)c(C2N(C)c3ccccc3N2C)cc1OC | 91.5% | 112% (inactive) | 91.5% (inactive) | 86.7% (inactive) | 107% (inactive) | 8.16% (inactive) | 98.4% | 107% | -5.68% (inactive) | 4.26% (inactive)
4 | CC(C)C(NC(=O)c1ccco1)C(=O)NCC(c1ccco1)N1CCCCC1 (stereo not given) | 96.5% | 94.5% (inactive) | 96.5% (inactive) | 94.8% (inactive) | 93.9% (inactive) | 18.1% (inactive) | 75.8% | 93.9% | -2.97% (inactive) | -0.32% (inactive)
5 | COc1ccc(OC)c(Nc2cc(-c3ccccc3)nc(N)n2)c1 | 72% | 69% (inactive) | 72% (inactive) | 34.2% (inactive) | 30.7% (active) | -36.4% (inactive) | 67.1% | 30.7% | -5.92% (inactive) | -5.09% (inactive)
6 | O=C(CSc1nc2ccsc2c(=O)n1NC(=O)c1ccccc1)Nc1nccs1 | 105% | 86.5% (inactive) | 105% (inactive) | 96.9% (inactive) | 100% (inactive) | 2.06% (inactive) | 98% | 100% | -4.74% (inactive) | -2.83% (inactive)
7 | O=C(NCc1ccc(F)cc1)C1CCN(C(=O)NCc2ccccc2)CC1 | 115% | 110% (inactive) | 115% (inactive) | 89.8% (inactive) | 101% (inactive) | 6.81% (inactive) | 93.8% | 101% | -3.38% (inactive) | -7.17% (inactive)
8 | CN(C)/C=C1\N=C(c2ccc3c(c2)OCO3)OC1=O | 91% | 94.5% (inactive) | 91% (inactive) | 94.4% (inactive) | 98.1% (inactive) | 21.1% (inactive) | 76.9% | 98.1% | -1.56% (inactive) | -4.5% (inactive)
9 | COc1ccc2c(CC(=O)Nc3nnc(C4CC4)s3)coc2c1 | 120% | 81% (inactive) | 120% (inactive) | 89.4% (inactive) | 99.4% (inactive) | 5.3% (inactive) | 94.1% | 99.4% | -7.26% (inactive) | -1.9% (inactive)
10 | CCN(C(=O)c1cn(C)c(=O)c2cc(OC)c(OC)cc12)c1ccccc1C | 108% | 75% (inactive) | 108% (inactive) | 106% (inactive) | 98.2% (inactive) | 7.24% (inactive) | 91% | 98.2% | -0.54% (inactive) | -1.43% (inactive)
11 | O=C(Nc1cccnc1)c1ccc2c(c1)OCO2 | 119% | 121% (inactive) | 119% (inactive) | 99.6% (inactive) | 97.7% (inactive) | 13.8% (inactive) | 83.9% | 97.7% | -5.33% (inactive) | 9.84% (inactive)
12 | COc1ccc(-n2c(Cc3cccn3C)nnc2SCC(=O)Nc2cccc(OC)c2)cc1 | 106% | 97.5% (inactive) | 106% (inactive) | 80.9% (inactive) | 98% (inactive) | 0.895% (inactive) | 97.1% | 98% | 1.79% (inactive) | 0% (inactive)
13 | Cc1ccc(C)c(N2CCN(C(=O)c3ccc(CS(=O)(=O)c4ccccc4C)o3)CC2)c1 | 82% | 66.5% (inactive) | 82% (inactive) | 50.8% (inactive) | 11.8% (active) | -39.1% (inactive) | 50.9% | 11.8% | -3.16% (inactive) | 1.27% (inactive)
14 | Cn1c(=N)c(S(=O)(=O)c2ccc(Cl)cc2)cc2c(=O)n3ccccc3nc21 | 110% | 106% (inactive) | 110% (inactive) | 85.4% (inactive) | 83.1% (inactive) | -3.57% (inactive) | 86.7% | 83.1% | -1.95% (inactive) | -1.67% (inactive)
15 | CCOC(=O)c1cccnc1SCC(=O)NC(C)CC (stereo not given) | 92% | 93% (inactive) | 92% (inactive) | 96.7% (inactive) | 102% (inactive) | 9.73% (inactive) | 92.3% | 102% | 2.08% (inactive) | -3.61% (inactive)
16 | Cc1ccc(-n2nnnc2SCC(=O)N2CCN(C(=O)c3ccco3)CC2)c(C)c1 | 119% | 84.5% (inactive) | 119% (inactive) | 86% (inactive) | 95.5% (inactive) | 0.745% (inactive) | 94.8% | 95.5% | -7.76% (inactive) | -2.18% (inactive)

Row | Structure (SMILES) | viability [1] | Her2 level [2] | viability [3] | viability [4] | viability [5] | differential viability (reversal) ([6]; H69AR cells + 2 uM doxorubicin) | viability [6, 9] | viability [6, 10] | inhibition [7] | inhibition [8]
17 | Cc1cc(NC(=O)CSc2nccn2-c2ccc(F)cc2)no1 | 85.5% | 81.5% (inactive) | 85.5% (inactive) | 83.4% (inactive) | 104% (inactive) | 15.8% (inactive) | 88.4% | 104% | -2.99% (inactive) | -3.17% (inactive)
18 | Cc1cc2ccccn2c1C(=O)c1ccncc1 | 114% | 98% (inactive) | 114% (inactive) | 106% (inactive) | 87.9% (inactive) | 9.15% (inactive) | 78.8% | 87.9% | -3.77% (inactive) | 2.22% (inactive)
19 | O=C(CCSc1ccccc1)N1CCOCC1 | 94% | 98.5% (inactive) | 94% (inactive) | 96.7% (inactive) | 93.5% (inactive) | -0.87% (inactive) | 94.4% | 93.5% | -5.39% (inactive) | -2.13% (inactive)
20 | CCCCOCP(=O)(CCCC)COCCCC | 92.5% | 91.5% (inactive) | 92.5% (inactive) | 95.3% (inactive) | 94.1% (inactive) | 5.32% (inactive) | 88.8% | 94.1% | -3.12% (inactive) | -0.98% (inactive)
21 | CC(O)c1nc2ccccc2n1C1CCCCC1 (stereo not given) | 104% | 91.5% (inactive) | 104% (inactive) | 124% (inactive) | 97.2% (inactive) | 11.3% (inactive) | 85.9% | 97.2% | -1.18% (inactive) | 3.55% (inactive)
22 | CCOc1ccc2[nH]c(=O)c(CN(CCOC)C(=O)N3CCOCC3)cc2c1 | 97% | 90% (inactive) | 97% (inactive) | 102% (inactive) | 92.1% (inactive) | -8.59% (inactive) | 101% | 92.1% | -3.33% (inactive) | 4.59% (inactive)
23 | COC(=O)[C@@H](NC(=O)NCc1ccccc1Cl)C(C)C | 95% | 123% (inactive) | 95% (inactive) | 84.9% (inactive) | 94.4% (inactive) | -1.47% (inactive) | 95.9% | 94.4% | -1.17% (inactive) | -9.5% (inactive)
24 | CCOC(=O)N1CCC(NC(=O)CS(=O)(=O)Cc2nc(-c3ccccc3C)oc2C)CC1 | 105% | 95% (inactive) | 105% (inactive) | 114% (inactive) | 95.7% (inactive) | -4.35% (inactive) | 100% | 95.7% | -3.73% (inactive) | 0.66% (inactive)
25 | Cc1ccc(S(=O)(=O)N2CCN(CCO)CC2)cc1-c1nnc2c3ccccc3c(C)nn12 | 104% | 94% (inactive) | 104% (inactive) | 99.4% (inactive) | 96.2% (inactive) | 2.01% (inactive) | 94.2% | 96.2% | -5.07% (inactive) | -2.79% (inactive)
26 | O=C(NC(C(=O)c1ccccc1)n1ccc(=O)[nH]c1=O)c1ccccc1 (stereo not given) | 98.5% | 99% (inactive) | 98.5% (inactive) | 98.8% (inactive) | 91.2% (inactive) | 6.79% (inactive) | 84.4% | 91.2% | -0.93% (inactive) | 23.1% (inactive)
27 | CC(=O)c1cc(C#N)c(SCC(=O)OC(C)C)nc1C | 102% | 80.5% (inactive) | 102% (inactive) | 88% (inactive) | 61.2% (inactive) | 23.3% (inactive) | 37.9% | 61.2% | -7.03% (inactive) | 5.67% (inactive)
28 | FC(F)Sc1nnc(-c2cccs2)n1-c1ccccc1 | 101% | 92% (inactive) | 101% (inactive) | 93.6% (inactive) | 98% (inactive) | 10.1% (inactive) | 87.9% | 98% | -7.33% (inactive) | 2.74% (inactive)
29 | Cc1ccc(-c2nnn(CC(=O)N(Cc3ccco3)C(C(=O)NC(C)(C)C)c3cccs3)n2)o1 (stereo not given) | 119% | 81% (inactive) | 119% (inactive) | 89.1% (inactive) | 95.9% (inactive) | 6.13% (inactive) | 89.8% | 95.9% | 0.4% (inactive) | -4.1% (inactive)
30 | Cc1oc(-c2ccccc2F)nc1CS(=O)(=O)CC(=O)NCc1ccco1 | 116% | 124% (inactive) | 116% (inactive) | 85.9% (inactive) | 93.8% (inactive) | 7.03% (inactive) | 86.8% | 93.8% | -3.2% (inactive) | -2.62% (inactive)
31 | Cc1cccc(-n2c(O)c(C=Nc3ccccc3N)c(=O)[nH]c2=O)c1 | 108% | 94.5% (inactive) | 108% (inactive) | 88.2% (inactive) | 10.1% (active) | -28.2% (inactive) | 38.3% | 10.1% | -5.19% (inactive) | -0.16% (inactive)
